Measured values: ChEMBL document CHEMBL4382192, “Discovery of a potent dual ALK and EGFR T790M inhibitor” (Eur J Med Chem, 2017)

How the values were obtained:
[1] = Metabolic stability in human liver microsomes assessed as parent compound remaining at 1 uM after 30 mins in presence of NADPH by LC/MS/MS analysis; format: ADME, Microsome; conditions: read-out: Stability
Outline: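 Compound at 1 μM final with 0.5 mg/mL microsomal protein in 100 mM phosphate buffer pH 7.4 at 37 °C, started by adding an NADPH-regenerating system. Reactions were quenched with cold acetonitrile at 0 and 30 min and spun down. Supernatant was analysed by LC-MS/MS. The 0-min sample, quenched before NADPH addition, was set as 100%, and percent parent remaining came from peak areas.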

[2] = biological target: Aurora kinase A (Homo sapiens) (UniProt O14965); test: Binding affinity to wild-type human partial length AURKA (E122 to K401 residues) expressed in mammalian expression system assessed as residual binding level at 1 uM by Kinomescan method relative to control
[3] = biological target: CDK4/Cyclin D3 (Homo sapiens) (UniProt P11802+P30281); test: Binding affinity to wild-type human full length CDK4/cyclinD3 (M1 to E303 residues) expressed in mammalian expression system assessed as residual binding level at 1 uM by Kinomescan method relative to control
[4] = biological target: Receptor tyrosine-protein kinase erbB-3 (Homo sapiens) (UniProt P21860); test: Binding affinity to wild-type human partial length ERBB3 (G684 to A987 residues) expressed in mammalian expression system assessed as residual binding level at 1 uM by Kinomescan method relative to control
[5] = biological target: Tyrosine-protein kinase Fes/Fps (Homo sapiens) (UniProt P07332); test: Binding affinity to wild-type human partial length FES (I527 to R822 residues) expressed in bacterial expression system assessed as residual binding level at 1 uM by Kinomescan method relative to control
[6] = tested on: Fibroblast growth factor receptor 3 (Homo sapiens), P22607 [G697C]; test: Binding affinity to human partial length FGFR3 G697C mutant (R442 to S771 residues) expressed in bacterial expression system assessed as residual binding level at 1 uM by Kinomescan method relative to control
Outline: (§1)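 Kinome-wide selectivity panel run by the KINOMEscan method, with the test compound at a single concentration of 1 μM. Wild-type and mutant kinases were profiled in the same screen.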

[7] = tested on: Receptor-type tyrosine-protein kinase FLT3 (Homo sapiens), P36888 [D835H]; test: Binding affinity to human partial length FLT3 D835H mutant (V592 to Y969 residues) expressed in bacterial expression system assessed as residual binding level at 1 uM by Kinomescan method relative to control; outline: as §1
[8] = biological target: Serine/threonine-protein kinase MAK (Homo sapiens) (UniProt P20794); test: Binding affinity to wild-type human partial length MAK (M1 to P314 residues) expressed in bacterial expression system assessed as residual binding level at 1 uM by Kinomescan method relative to control
[9] = biological target: Serine/threonine-protein kinase MRCK beta (Homo sapiens) (UniProt Q9Y5S2); test: Binding affinity to wild-type human partial length MRCKB (L56 to S417 residues) expressed in bacterial expression system assessed as residual binding level at 1 uM by Kinomescan method relative to control
[10] = biological target: Serine/threonine-protein kinase 38-like (Homo sapiens) (UniProt Q9Y2H1); test: Binding affinity to wild-type human partial length NDR2 (N34 to E447 residues) expressed in bacterial expression system assessed as residual binding level at 1 uM by Kinomescan method relative to control
[11] = biological target: Serine/threonine-protein kinase Nek1 (Homo sapiens) (UniProt Q96PY6); test: Binding affinity to wild-type human partial length NEK1 (M1 to K278 residues) expressed in bacterial expression system assessed as residual binding level at 1 uM by Kinomescan method relative to control
[12] = biological target: Serine/threonine-protein kinase Nek3 (Homo sapiens) (UniProt P51956); test: Binding affinity to wild-type human full length NEK3 (M1 to R506 residues) expressed in mammalian expression system assessed as residual binding level at 1 uM by Kinomescan method relative to control
Outline: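 Single-point kinome-wide KINOMEscan binding panel, test compound at 1 μM, run by the provider's standard protocol.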

[13] = biological target: Phosphorylase b kinase gamma catalytic chain, liver/testis isoform (Homo sapiens) (UniProt P15735); test: Binding affinity to wild-type human partial length PHKG2 (M1 to W300 residues) expressed in bacterial expression system assessed as residual binding level at 1 uM by Kinomescan method relative to control
[14] = biological target: 1-phosphatidylinositol 3-phosphate 5-kinase (Homo sapiens) (UniProt Q9Y2I7); test: Binding affinity to wild-type human partial length PIKFYVE (F1512 to C2098 residues) expressed in mammalian expression system assessed as residual binding level at 1 uM by Kinomescan method relative to control
[15] = biological target: Serine/threonine-protein kinase pim-3 (Homo sapiens) (UniProt Q86V86); test: Binding affinity to wild-type human partial length PIM3 (G16 to A317 residues) expressed in bacterial expression system assessed as residual binding level at 1 uM by Kinomescan method relative to control
[16] = biological target: Protein kinase C iota type (Homo sapiens) (UniProt P41743); test: Binding affinity to wild-type human partial length PRKCI (H215 to V587 residues) expressed in mammalian expression system assessed as residual binding level at 1 uM by Kinomescan method relative to control
[17] = biological target: Ribosomal protein S6 kinase alpha-4 (Homo sapiens) (UniProt O75676); test: Binding affinity to wild-type human partial length N-terminal RPS6KA4 kinase domain 1 expressed in bacterial expression system assessed as residual binding level at 1 uM by Kinomescan method relative to control
[18] = biological target: Tyrosine-protein kinase Srms (Homo sapiens) (UniProt Q9H3Y6); test: Binding affinity to wild-type human partial length SRMS (L208 to P488 residues) expressed in mammalian expression system assessed as residual binding level at 1 uM by Kinomescan method relative to control
[19] = biological target: Serine/threonine-protein kinase 16 (Homo sapiens) (UniProt O75716); test: Binding affinity to wild-type human partial length STK16 (G11 to I305 residues) expressed in bacterial expression system assessed as residual binding level at 1 uM by Kinomescan method relative to control
[20] = biological target: NT-3 growth factor receptor (Homo sapiens) (UniProt Q16288); test: Binding affinity to wild-type human partial length TRKC (Q531 to G825 residues) expressed in mammalian expression system assessed as residual binding level at 1 uM by Kinomescan method relative to control
[21] = biological target: Testis-specific serine/threonine-protein kinase 1 (Homo sapiens) (UniProt Q9BXA7); test: Binding affinity to wild-type human full length TSSK1B (M1 to Q367 residues) expressed in bacterial expression system assessed as residual binding level at 1 uM by Kinomescan method relative to control
[22] = biological target: Phosphatidylinositol 3-kinase catalytic subunit type 3 (Homo sapiens) (UniProt Q8NEB9); test: Binding affinity to wild-type human partial length VPS34 (S282 to H879 residues) expressed in mammalian expression system assessed as residual binding level at 1 uM by Kinomescan method relative to control
[23] = biological target: Receptor tyrosine-protein kinase erbB-4 (Homo sapiens, UniProt Q15303); test: Inhibition of recombinant N-terminal GST-tagged human ErbB4 cytoplasmic domain expressed in baculovirus expression system by Z-LYTE assay

Chain of Tyrosine-protein kinase Fes/Fps (Homo sapiens) (P07332 whole entry, the tested form may be a part): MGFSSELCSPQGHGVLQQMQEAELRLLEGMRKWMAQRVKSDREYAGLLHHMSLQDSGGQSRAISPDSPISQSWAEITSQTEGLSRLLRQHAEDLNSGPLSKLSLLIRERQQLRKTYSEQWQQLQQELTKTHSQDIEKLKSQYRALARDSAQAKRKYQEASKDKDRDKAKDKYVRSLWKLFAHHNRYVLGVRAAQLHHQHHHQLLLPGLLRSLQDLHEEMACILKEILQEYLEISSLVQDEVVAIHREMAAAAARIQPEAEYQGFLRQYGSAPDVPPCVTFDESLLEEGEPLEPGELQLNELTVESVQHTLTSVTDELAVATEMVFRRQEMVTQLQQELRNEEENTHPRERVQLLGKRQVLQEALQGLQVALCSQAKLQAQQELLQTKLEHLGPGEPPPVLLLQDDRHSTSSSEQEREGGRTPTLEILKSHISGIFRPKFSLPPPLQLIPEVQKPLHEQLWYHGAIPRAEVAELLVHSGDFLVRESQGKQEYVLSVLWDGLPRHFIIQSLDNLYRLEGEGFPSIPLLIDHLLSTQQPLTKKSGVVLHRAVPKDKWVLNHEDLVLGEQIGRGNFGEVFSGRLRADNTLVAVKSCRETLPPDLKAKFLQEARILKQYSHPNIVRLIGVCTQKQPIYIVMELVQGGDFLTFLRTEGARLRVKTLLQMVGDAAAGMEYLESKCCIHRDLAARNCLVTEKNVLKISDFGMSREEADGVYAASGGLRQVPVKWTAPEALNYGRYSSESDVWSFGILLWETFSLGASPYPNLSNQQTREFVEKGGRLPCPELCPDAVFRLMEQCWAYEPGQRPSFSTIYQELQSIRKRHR
Chain of Phosphatidylinositol 3-kinase catalytic subunit type 3 (Homo sapiens) (Q8NEB9 whole entry, the tested form may be a part): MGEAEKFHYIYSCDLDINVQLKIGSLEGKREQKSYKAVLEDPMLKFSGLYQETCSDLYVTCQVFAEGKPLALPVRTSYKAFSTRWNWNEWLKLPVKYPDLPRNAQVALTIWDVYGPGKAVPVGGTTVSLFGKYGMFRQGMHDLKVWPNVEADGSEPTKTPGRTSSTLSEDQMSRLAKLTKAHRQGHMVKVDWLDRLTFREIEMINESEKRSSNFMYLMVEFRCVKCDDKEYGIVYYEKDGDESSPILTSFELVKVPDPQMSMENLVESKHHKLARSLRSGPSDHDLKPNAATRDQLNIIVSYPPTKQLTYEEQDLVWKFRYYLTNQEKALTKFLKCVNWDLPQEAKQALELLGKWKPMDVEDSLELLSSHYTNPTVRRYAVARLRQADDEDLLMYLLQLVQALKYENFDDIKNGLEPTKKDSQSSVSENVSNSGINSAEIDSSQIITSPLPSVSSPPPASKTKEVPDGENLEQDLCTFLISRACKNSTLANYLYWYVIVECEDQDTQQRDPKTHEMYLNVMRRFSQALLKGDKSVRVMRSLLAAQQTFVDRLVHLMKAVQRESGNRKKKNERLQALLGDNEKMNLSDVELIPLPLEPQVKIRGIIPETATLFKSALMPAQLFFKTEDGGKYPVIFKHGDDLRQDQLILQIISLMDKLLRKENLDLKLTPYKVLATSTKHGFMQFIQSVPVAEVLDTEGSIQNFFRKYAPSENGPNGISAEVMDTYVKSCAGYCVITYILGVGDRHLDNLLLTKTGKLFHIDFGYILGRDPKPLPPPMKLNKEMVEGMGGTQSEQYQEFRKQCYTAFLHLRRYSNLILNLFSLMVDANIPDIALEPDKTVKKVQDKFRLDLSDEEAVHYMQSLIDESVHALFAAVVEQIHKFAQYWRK
Chain of Serine/threonine-protein kinase MAK (Homo sapiens) (P20794 whole entry, the tested form may be a part): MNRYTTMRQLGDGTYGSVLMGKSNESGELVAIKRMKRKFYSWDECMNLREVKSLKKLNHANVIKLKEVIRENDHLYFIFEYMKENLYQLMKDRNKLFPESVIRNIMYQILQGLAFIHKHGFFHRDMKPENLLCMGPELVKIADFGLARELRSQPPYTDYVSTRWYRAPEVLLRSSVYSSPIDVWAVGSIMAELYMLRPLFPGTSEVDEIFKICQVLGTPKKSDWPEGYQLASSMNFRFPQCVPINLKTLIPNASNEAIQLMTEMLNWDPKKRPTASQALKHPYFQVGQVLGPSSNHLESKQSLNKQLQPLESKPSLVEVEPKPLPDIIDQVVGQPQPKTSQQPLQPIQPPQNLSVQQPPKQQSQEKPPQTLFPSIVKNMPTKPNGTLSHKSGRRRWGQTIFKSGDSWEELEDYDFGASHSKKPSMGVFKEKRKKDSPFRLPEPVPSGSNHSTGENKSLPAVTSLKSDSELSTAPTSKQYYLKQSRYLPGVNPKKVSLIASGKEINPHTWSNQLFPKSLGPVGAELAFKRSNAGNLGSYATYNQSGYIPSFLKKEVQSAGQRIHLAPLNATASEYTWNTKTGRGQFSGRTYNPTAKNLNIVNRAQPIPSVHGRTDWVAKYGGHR
Chain of Testis-specific serine/threonine-protein kinase 1 (Homo sapiens) (Q9BXA7 whole entry, the tested form may be a part): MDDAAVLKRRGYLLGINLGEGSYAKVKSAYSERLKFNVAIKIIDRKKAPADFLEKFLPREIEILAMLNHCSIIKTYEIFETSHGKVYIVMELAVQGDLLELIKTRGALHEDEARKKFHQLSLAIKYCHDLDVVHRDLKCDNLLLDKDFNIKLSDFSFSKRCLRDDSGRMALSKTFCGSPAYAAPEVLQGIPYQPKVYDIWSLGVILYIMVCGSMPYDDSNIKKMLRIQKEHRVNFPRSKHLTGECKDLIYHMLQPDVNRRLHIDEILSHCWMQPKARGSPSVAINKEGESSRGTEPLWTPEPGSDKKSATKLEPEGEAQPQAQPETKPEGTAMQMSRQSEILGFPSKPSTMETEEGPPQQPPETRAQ
Chain of 1-phosphatidylinositol 3-phosphate 5-kinase (Homo sapiens) (Q9Y2I7 whole entry, the tested form may be a part): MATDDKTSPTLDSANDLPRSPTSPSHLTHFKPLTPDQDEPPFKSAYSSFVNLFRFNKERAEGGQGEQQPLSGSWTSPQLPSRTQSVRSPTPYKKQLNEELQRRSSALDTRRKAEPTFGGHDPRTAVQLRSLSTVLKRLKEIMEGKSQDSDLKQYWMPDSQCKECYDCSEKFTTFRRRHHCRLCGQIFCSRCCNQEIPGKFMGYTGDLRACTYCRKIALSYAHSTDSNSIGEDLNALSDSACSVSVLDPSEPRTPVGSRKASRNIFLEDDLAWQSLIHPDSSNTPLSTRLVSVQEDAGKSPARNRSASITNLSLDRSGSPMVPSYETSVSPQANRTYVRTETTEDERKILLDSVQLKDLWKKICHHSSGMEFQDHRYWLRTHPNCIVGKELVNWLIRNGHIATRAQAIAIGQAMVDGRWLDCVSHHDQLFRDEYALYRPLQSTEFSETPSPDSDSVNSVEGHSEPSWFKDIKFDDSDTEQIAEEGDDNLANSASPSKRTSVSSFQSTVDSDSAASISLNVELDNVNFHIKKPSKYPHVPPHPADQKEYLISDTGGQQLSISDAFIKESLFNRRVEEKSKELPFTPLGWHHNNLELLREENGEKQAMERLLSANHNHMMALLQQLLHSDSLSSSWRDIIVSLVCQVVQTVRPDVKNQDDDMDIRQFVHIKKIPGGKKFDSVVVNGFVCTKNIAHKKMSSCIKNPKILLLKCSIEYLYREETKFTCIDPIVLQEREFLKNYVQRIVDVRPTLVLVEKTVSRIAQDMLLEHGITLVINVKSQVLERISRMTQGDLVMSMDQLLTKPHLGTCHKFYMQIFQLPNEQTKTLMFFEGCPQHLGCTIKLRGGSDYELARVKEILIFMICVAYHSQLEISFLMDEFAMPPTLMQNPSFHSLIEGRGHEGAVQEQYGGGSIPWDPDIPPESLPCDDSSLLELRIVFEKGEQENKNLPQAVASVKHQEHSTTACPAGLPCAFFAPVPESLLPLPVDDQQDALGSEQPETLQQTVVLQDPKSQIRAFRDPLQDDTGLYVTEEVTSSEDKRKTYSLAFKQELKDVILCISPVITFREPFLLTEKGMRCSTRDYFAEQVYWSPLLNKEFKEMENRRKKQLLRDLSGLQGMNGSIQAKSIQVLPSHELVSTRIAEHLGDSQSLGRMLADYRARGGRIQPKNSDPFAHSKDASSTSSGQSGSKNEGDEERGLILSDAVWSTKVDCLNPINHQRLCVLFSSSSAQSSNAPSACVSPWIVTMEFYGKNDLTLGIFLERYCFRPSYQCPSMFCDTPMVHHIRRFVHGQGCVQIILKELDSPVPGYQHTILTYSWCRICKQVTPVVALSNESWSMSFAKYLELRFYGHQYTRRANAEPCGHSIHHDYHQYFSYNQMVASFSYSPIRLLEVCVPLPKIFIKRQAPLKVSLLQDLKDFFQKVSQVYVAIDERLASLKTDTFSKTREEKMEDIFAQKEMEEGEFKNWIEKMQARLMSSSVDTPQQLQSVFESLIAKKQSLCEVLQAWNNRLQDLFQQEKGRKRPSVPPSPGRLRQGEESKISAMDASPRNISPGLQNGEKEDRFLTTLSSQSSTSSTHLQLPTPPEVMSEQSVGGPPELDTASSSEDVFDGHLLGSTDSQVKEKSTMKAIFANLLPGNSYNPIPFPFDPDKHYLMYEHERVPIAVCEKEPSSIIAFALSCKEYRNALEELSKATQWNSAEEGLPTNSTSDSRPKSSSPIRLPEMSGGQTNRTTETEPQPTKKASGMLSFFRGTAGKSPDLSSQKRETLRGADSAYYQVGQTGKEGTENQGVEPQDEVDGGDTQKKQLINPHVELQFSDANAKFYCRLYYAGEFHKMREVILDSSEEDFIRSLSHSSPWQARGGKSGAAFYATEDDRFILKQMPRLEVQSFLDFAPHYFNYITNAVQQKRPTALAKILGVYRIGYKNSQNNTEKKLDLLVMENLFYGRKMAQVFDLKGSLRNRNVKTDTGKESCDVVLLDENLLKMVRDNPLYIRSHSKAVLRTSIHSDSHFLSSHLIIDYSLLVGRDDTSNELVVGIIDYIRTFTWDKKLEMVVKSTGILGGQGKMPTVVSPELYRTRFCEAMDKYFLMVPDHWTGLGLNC
Chain of Serine/threonine-protein kinase 16 (Homo sapiens) (O75716 whole entry, the tested form may be a part): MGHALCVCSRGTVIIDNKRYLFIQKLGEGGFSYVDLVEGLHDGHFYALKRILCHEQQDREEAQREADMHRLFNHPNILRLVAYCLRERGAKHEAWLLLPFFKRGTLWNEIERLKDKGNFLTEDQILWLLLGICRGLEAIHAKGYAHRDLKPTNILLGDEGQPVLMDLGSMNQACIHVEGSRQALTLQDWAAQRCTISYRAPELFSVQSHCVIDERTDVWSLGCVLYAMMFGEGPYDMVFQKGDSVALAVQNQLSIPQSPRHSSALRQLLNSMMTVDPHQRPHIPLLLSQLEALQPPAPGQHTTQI

## C=CC(=O)Nc1cc(Nc2ncc(Cl)c(Nc3ccccc3S(=O)(=O)C(C)C)n2)c(OC)cc1N(C)CCN(C)C
[1]
  remaining at 0.5 h, 1 µM: 16%
[2]
  Activity: 4.2%
[3]
  Activity: 55%
[4]
  Activity: 91%
[5]
  Activity: 1.4%
[6]
  Activity: 15%
[7]
  Activity: 1.6%
[8]
  Activity: 100%
[9]
  Activity: 100%
[10]
  Activity: 54%
[11]
  Activity: 68%
[12]
  Activity: 67%
[13]
  Activity: 10%
[14]
  Activity: 100%
[15]
  Activity: 96%
[16]
  Activity: 73%
[17]
  Activity: 99%
[18]
  Activity: 6.5%
[19]
  Activity: 64%
[20]
  Activity: 85%
[21]
  Activity: 12%
[22]
  Activity: 67%
[23]
  IC50: 3 nM
